Hsp70 activator: switches on Hsp70 transcription | HeLa Hsp70 promoter luciferase reporter, luminescence; scaled: vehicle 0, proteasome-inhibitor control 100% | activation, % at 10 µM | 0.04% of 200,000 active | AID 1203;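 active means activation above the mean across all tested compounds plus 3 SD, cutoff set per campaign, cut at about 5.5% in these data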
Rad51 HR inh: Rad51 (human) homologous recombination inhibition; inhibition, % at 10 µM; hRad51 DNA strand exchange, fluorescence dequenching; Q06609; 0.085% of 200,000 active;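 active means inhibition above 40% at the single screening dose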
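System: human Rad51 nucleoprotein filaments preassembled on unlabelled ssDNA. Reagent: labelled 47-mer dsDNA for strand exchange. Schedule: 30-min compound preincubation and 15-min exchange, both room temperature. Measured by: FRET fluorescence dequenching, excitation 485 nm, emission 520 nm. Read-out: Fluorescence-based percent inhibition, control- and blank-normalised. Benchmarks: plate controls and plate blanks.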
ABHD5 PLIN5 PPI: ABHD5-PLIN5 protein interaction inhibition; Q00G26+Q8WTS1; Split G. princeps luciferase complementation, luminescence, 4 h; inhibition, % at 4 µM; 0.78% of 360,000 active;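 active means inhibition above the mean inhibition across every tested compound plus 3 SD, cut at about 22% in these data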
HIF activator: HIF pathway transcriptional activation; activation, % at 7.5 µM (by protocol); AID 1910; 0.32% of 300,000 active; U2OS HRE-luciferase reporter, luminescence; normalized: DMSO 0%, desferrioxamine 100%;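 active means mean activation of at least 10% of the iron chelator positive control signal, with at least half of replicates also reaching 10%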
TAG inh: triacylglycerol accumulation inhibition; H9c2 cells, Nile Red lipid (TAG) fluorescence; cells loaded with 200 µM oleic acid; inhibition, % at 12.5 µM; 0.66% of 230,000 active; AID 651582;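 active means pattern-corrected inhibition of lipid staining of at least 50% with the nuclear-stain viability signal not falling by more than 50%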
FXN GAA850 act: activators of GAA850 frataxin (FXN) promoter | activation, % at 6 µM | AID 540364 | HEK293 lucGAA850 FXN promoter luciferase reporter, 24 h; percent of 10 µM SAHA response | 0.56% of 360,000 active;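 active means activation above the average of all compounds screened plus 3 SD, cutoff fixed separately per campaign, cut at about 7.5% in these data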
GAA30 FXN cntr: activates GAA30 frataxin promoter, counter-screen for GAA850 activators | shares compounds with FXN GAA850 act | HEK293 lucGAA30 FXN promoter luciferase, 24 h; DMSO = 0%, 5 µM ipriflavone = 100% | activation, % at 6 µM | 66% of 1,900 active;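 active means mean activation above the mean of solvent-only control wells plus 3 SD, cut at about 22% in these data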;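 further: counterscreen of GAA850 promoter hits where activity marks nonselective or luminescence artifacts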
FXN GAA850 conf: GAA850 FXN promoter activation confirmation | AID 588351 | activation, % at 6 µM | shares compounds with FXN GAA850 act | 86% of 1,900 active | HEK293 lucGAA850 FXN promoter luciferase reporter, 24 h; 100% = activation by SAHA;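 active means mean activation above a set limit taken from the primary screen, cut at about 8% in these data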
Large screens that a line does not name were inactive (follow-up assays come after a bar, where shown). A selection: hits, their analogues and other compounds. The true share with any hit is near 1.9%.

COc1c(Cl)cc(Br)c(OC)c1C(=O)NC(=O)Nc1nc(C)cc(C)n1	none (no result: Hsp70 activator)
Nc1c(Cl)ncnc1N/N=C/c1ccc(O)cc1	FXN GAA850 act 7.8 (no result: Hsp70 activator) | GAA30 FXN cntr 52.3 | FXN GAA850 conf 13.9
Oc1ccc(/C=N/Nc2nccnc2Cl)cc1	none
O=C1CC(c2ccccc2)CN1C(=O)c1cncc(Br)c1 (stereo unspecified)	none
O=C(CN1C(=O)c2ccccc2S1(=O)=O)Nc1ccccc1C(=O)NCc1ccco1	none
COc1ccc(N2CC(C(=O)OCC(=O)Nc3cccc(C)c3C)CC2=O)cc1 (stereo unspecified)	none (no result: Hsp70 activator, Rad51 HR inh, TAG inh)
CCN1CCN(c2cc(C(C)C)nc3c(-c4ccccc4)c(C)nn23)CC1	none (no result: Hsp70 activator)
COc1ccc(C(=O)C(C)N(C(=O)c2ccc(Cl)cc2Cl)N2C(=O)C3C4C=CC(C4)C3C2=O)cc1 (stereo unspecified)	FXN GAA850 act 7.8 (no result: TAG inh) | GAA30 FXN cntr 24.9 | FXN GAA850 conf 14.2
CCCCOc1ccc(C2=NNC(=O)CC2)cc1	FXN GAA850 act 10 | GAA30 FXN cntr 42 | FXN GAA850 conf 15
c1ccc(-n2nnc(-c3cccnc3)n2)cc1	none
CC(=O)c1c[nH]c(C(=O)Nc2ccc(N3CCCCCC3)cc2)c1	none (no result: Hsp70 activator, Rad51 HR inh, HIF activator)
N#C/C(=C\c1cccc(Oc2ccc(C(F)(F)F)cc2[N+](=O)[O-])c1)c1nc2ccccc2[nH]1	FXN GAA850 act 8.0 | GAA30 FXN cntr 23 | FXN GAA850 conf 7.9
c1ccc2c(c1)C1=NCCN1c1ccccc1-2	FXN GAA850 act 33 (no result: Hsp70 activator, Rad51 HR inh, HIF activator) | GAA30 FXN cntr inactive | FXN GAA850 conf 150
Cc1cccc2nc(COc3ccc4ccccc4c3Br)cn12	FXN GAA850 act 12 (no result: Hsp70 activator) | GAA30 FXN cntr 134 | FXN GAA850 conf 48
O=c1oc(-c2ccc(O)c(O)c2)cc2cccc(O)c12	FXN GAA850 act 13.2 (no result: Hsp70 activator, Rad51 HR inh, HIF activator, TAG inh) | GAA30 FXN cntr 129.2 | FXN GAA850 conf 45.6
COc1cc(/C=N/O)ccc1OCc1ccccc1Cl	FXN GAA850 act 12 (no result: TAG inh) | GAA30 FXN cntr 122 | FXN GAA850 conf 38
O=C(CCl)Nc1cc(S(=O)(=O)N2CCCCCC2)ccc1Cl	FXN GAA850 act 10.8 (no result: Rad51 HR inh, TAG inh) | GAA30 FXN cntr inactive | FXN GAA850 conf 13.8
CN(C)CCCNc1c2ccccc2nc2ccccc12	none (no result: Hsp70 activator, Rad51 HR inh, TAG inh)
c1ccc(CNc2ncnc3ccccc23)cc1	none
COc1ccc(C2=NN(c3ccc(C(=O)O)cc3)C(c3ccc(OC)c(OC)c3)C2)cc1 (stereo unspecified)	FXN GAA850 act 11 (no result: Hsp70 activator, Rad51 HR inh, TAG inh) | GAA30 FXN cntr 31 | FXN GAA850 conf 19
Cc1cccc(C)c1N1C(=O)c2ccccc2NC(=O)C1C(=O)NCCc1ccccc1 (stereo unspecified)	none (no result: Hsp70 activator, Rad51 HR inh, HIF activator, TAG inh, FXN GAA850 act)
Cc1ccc(CNC(=O)CN2NS(=O)(=O)c3ccccc3C2=O)cc1	none (no result: Hsp70 activator, Rad51 HR inh, HIF activator)
CCOC(=O)c1ccc(N2Cc3ccccc3C2=NC(=O)c2cccs2)cc1	FXN GAA850 act 9.3 (no result: HIF activator, TAG inh) | GAA30 FXN cntr 52.5 | FXN GAA850 conf 22.6
CC(NC(=O)c1cc(S(=O)(=O)N(C)C)ccc1N1CCCC1)C1CC2CCC1C2 (stereo unspecified)	FXN GAA850 act 10.8 | GAA30 FXN cntr 31.0 | FXN GAA850 conf 13.1
CCN(CC)S(=O)(=O)c1cccc(NC(=O)c2cc(=O)[nH]c3ccccc23)c1	none (no result: TAG inh)
COc1cc(C(F)(F)F)c(C(=O)N(C)Cc2cc(Cl)cc(Cl)c2)cn1	none (no result: Hsp70 activator)
O=c1oc(-c2ccc(O)c(O)c2)cc2cc(O)cc(O)c12	none (no result: Hsp70 activator, Rad51 HR inh, HIF activator, TAG inh)
CN(C(=O)c1cccc(NC(=O)Cc2ccc(NC(=O)C3CCCN(C(=O)c4ccccc4)C3)cc2)c1)C1CCCCC1 (stereo unspecified)	none (no result: Hsp70 activator, Rad51 HR inh, HIF activator)
CCNc1ccc(N=Nc2c(C)n(C)n(-c3ccccc3)c2=O)cc1	FXN GAA850 act 8.4 (no result: TAG inh) | GAA30 FXN cntr 29 | FXN GAA850 conf 13
CN(C)S(=O)(=O)c1ccc(N2CCCC2)c(C(=O)NC(c2ccccc2)c2ccccc2)c1	none
Cc1ccc2c(c1)c1c3n2CCN(C(=O)CN2CCN(C)CC2)C3CCC1 (stereo unspecified)	none
CC(C)=NNc1ncnc2nc[nH]c12	none (no result: Hsp70 activator, Rad51 HR inh, HIF activator)
CCc1ccc(/C=N/Nc2ncnc3nc[nH]c23)cc1	FXN GAA850 act 11.0 (no result: Hsp70 activator) | GAA30 FXN cntr 132.0 | FXN GAA850 conf 54.3

High-throughput results: PubChem BioAssay, several laboratories
